Screening data from PubChem BioAssay.
NR2E3 ag-1 – agonists of human nuclear receptor NR2E3. Q9Y5X4. GST-NR2E3/biotin-RetCOR TR-FRET, 1536-well. inhibition of corepressor binding, % at 4.78 µM. 0.12% of 320,000 active. AID 2300;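 active = percent inhibition above the cutoff of mean plus 3 SD of all tested compounds, set per screening campaign, cut at about 20% in these data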;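 note: 0% = DMSO wells and 100% = biotin wells as full block of FRET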
Target sequence (Q9Y5X4 whole entry, looked up): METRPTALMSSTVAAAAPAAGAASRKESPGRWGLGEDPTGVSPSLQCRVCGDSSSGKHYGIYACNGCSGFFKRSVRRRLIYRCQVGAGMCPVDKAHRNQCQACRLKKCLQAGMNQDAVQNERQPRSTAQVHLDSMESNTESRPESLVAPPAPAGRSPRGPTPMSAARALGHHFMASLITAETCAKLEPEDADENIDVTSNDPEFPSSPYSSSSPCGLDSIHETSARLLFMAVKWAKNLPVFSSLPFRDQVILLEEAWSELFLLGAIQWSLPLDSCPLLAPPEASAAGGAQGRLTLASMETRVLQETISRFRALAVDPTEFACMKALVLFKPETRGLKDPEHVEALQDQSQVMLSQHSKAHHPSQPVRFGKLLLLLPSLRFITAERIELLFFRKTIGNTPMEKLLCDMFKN
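Assay system: NR2E3–RetCOR corepressor complex. Quantity: 1.35 nM GST-NR2E3. Buffer or medium: pH 7.5 Tris-based buffer. Reagent: biotinylated RetCOR corepressor at 7 nM final. Schedule: 5 h at 4 °C. Detection: TR-FRET, emission read at 617 and 671 nm. Replicates: one well per compound, singlicate testing.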
NR2E3 ag-2 – activates human NR2E3 receptor; CHO-S Gal4-NCOR/VP16-NR2E3 two-hybrid, luciferase; AID 602229; inhibition of corepressor binding, % at 3.98 µM; 0.35% of 360,000 active; Q9Y5X4;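 active = inhibition above the mean of all tested compounds plus 3 SD, cut at about 70% in these data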;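 note: 0% = DMSO with NR2E3 transfected cells and 100% = cells lacking NR2E3 construct; higher means lower luciferase signal from less NR2E3 corepressor binding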
rCAG binder – binds r(CAG) RNA repeats | r(CAG) RNA repeat, TO-PRO-1 dye displacement fluorescence | inhibition, % at 3 µM | 1.3% of 370,000 active;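 active = inhibition above the plate cutoff, the mean of all test compounds on that plate plus 3 SD, cut at about 35% in these data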;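 note: 0% = DMSO alone and 100% = 100 µM mitoxantrone as full dye displacement; higher means more dye released from RNA so lower well fluorescence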
PG9 binder – binds the HIV-1 gp120 antibody PG9; inhibition, % at 6.7 µM; TR-FRET gp120-PG9 antibody binding; 0.43% of 360,000 active; in the data active = inhibition above about 8.5%
NR1D1 modulator – modulators of human Rev-erb alpha DNA binding | P20393 | Rev-erbα–FITC-DNA binding, fluorescence polarization, 90 min | activity, % at 10 µM | 0.79% of 370,000 active | AID 1259318;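 active = activity above about 14%, limit read from the data; passing the limit was not always enough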;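 note: 0% = DMSO wells with 35 nM protein and 100% = DMSO wells with 750 nM protein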
NR1D1 mod conf – Rev-erb alpha (human) modulation, hit confirmation; 61% of 3,000 active; shares compounds with NR1D1 modulator; activation, % at 25 µM; Rev-erb alpha FITC-DNA binding, fluorescence polarization, 90 min;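 active = activation at or above a set limit, or at least 3 SD above the negative control mean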;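 note: 0% = 35 nM protein with DMSO and 100% = 750 nM protein high control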
RORg counter – affects RORgamma DNA binding in a Rev-erb alpha counter-screen | shares compounds with NR1D1 modulator | purified RORgamma protein-FITC-DNA binding, fluorescence polarization | IC50, µM | 8% of 910 active | AID 1259320;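 active = Compounds whose fitted half-maximal concentration for disrupting protein-DNA binding is below 10 micromolar; the record names Rev-erb in its text, so the target is in doubt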
* = called active by the depositor; i = inactive; nt = not tested or not shown. Hits are enriched below; roughly 2.6% of the tested compounds scored in any of these assays.

SMILES | NR2E3 ag-1 | NR2E3 ag-2 | rCAG binder | PG9 binder | NR1D1 modulator | NR1D1 mod conf | others
Cc1nc(CS(=O)(=O)c2ccccc2)cc(Sc2ccc(Cl)cc2Cl)n1 | -0.1 | -84.0 | -4.0 | -1.8 | -4.1 | nt
CCCCOCC1CN(CCCC)S(=O)(=O)c2c(cccc2Sc2ccc(SC)cc2)O1 (stereo not given) | nt | nt | 6.3 | -2.1 | 4.0 | nt
O=C(Cc1csc(NC(=O)Nc2ccc(Cl)cc2)n1)NCc1ccccn1 | 4.2 | -73.3 | 30.3 | 0.7 | 6.4 | nt
Cc1cc(C)nc(NS(=O)(=O)c2ccc(N/C=C/C(=O)c3ccc(Cl)c(Cl)c3)cc2)n1 | 4.4 | -14.6 | 4.8 | -4.3 | 31.9* | 19.1*
FC(F)(F)c1ccc(N2CCN(c3ncnc4c3nnn4Cc3ccccc3)CC2)nc1 | -0.8 | -13.1 | 1.1 | 0.1 | 20.8* | 2.8
O=C(Nc1ccccc1C(=O)O)c1cccc(F)c1 | 0.7 | -8.4 | -0.4 | -0.5 | -3.3 | nt
O=C(Nc1cccc2ccccc12)N1CCN(c2ccc(F)cc2)CC1 | -0.6 | 4.8 | 2.8 | 3.2 | 26.3* | 3.3
Cn1c(=O)c(NCCc2ccccc2)c2c3c(cccc31)C(=O)c1ccccc1-2 | 7.9 | -27.4 | -81.8 | 4.5 | 97.0* | 68.9* | RORg counter=>40
O=C(O)C1Nc2c(Cl)cc(Cl)cc2C2C=CCC12 (stereo not given) | 3.8 | -2.5 | nt | nt | nt | nt
Cc1nnc(NS(=O)(=O)c2ccc(F)cc2)s1 | nt | -16.1 | 4.2 | -0.8 | -2.8 | nt
O=C(Nc1cc(Cl)cc(Cl)c1)Nc1cnccn1 | 3.1 | 0.0 | 5.1 | -3.0 | 12.4* | 2.1
Cn1c(=O)[nH]c(N)c(Br)c1=O | nt | -19.2 | 0.6 | -0.2 | 4.2 | nt
CCn1c(=O)c(C(=O)NNC(=O)Cc2ccccc2)c(O)c2ccccc21 | 4.6 | -19.9 | 1.0 | -1.6 | 32.8* | 10.9
CC(=O)c1sc(NC(=O)c2cccc(N3C(=O)CCC3=O)c2)nc1-c1ccccc1 | 2.3 | -3.0 | -0.8 | 0.8 | 42.6* | 28.0*
O=C(COc1ccc(Cl)cc1Cl)Nc1cccc(-c2ccc(N3CCOCC3)nn2)c1 | nt | -36.1 | 1.5 | 1.8 | 22.1* | 14.3*
O=c1c2ccccc2n2c(-c3ccc(F)cc3)nnc2n1Cc1ccccc1 | 3.5 | -5.2 | 0.2 | -0.8 | 24.3* | 35.0* | RORg counter=>40
CCOc1ccc(C=NNC(=O)c2cccc3ccccc23)cc1OCC | nt | -10.4 | 3.9 | -1.3 | -2.7 | nt
O=C(Nc1ccccc1)c1cc2c(=O)c3ccccc3oc2nc1C(F)(F)F | -1.6 | 2.8 | -2.4 | 5.5 | 46.3* | 34.0* | RORg counter=>40
CSc1nc2cc(C)nn2c(-c2ccc(C(C)(C)C)cc2)c1C#N | 3.9 | -14.9 | -1.6 | -2.4 | 44.4* | 11.9
Cc1ccc(OCC(=O)Nc2cccc3nsnc23)c(C)c1 | 1.0 | -20.0 | 5.9 | -0.8 | 8.7 | nt
O=C(Nc1ccc(Cl)cc1)c1ccco1 | 6.5 | -53.7 | -2.1 | -0.5 | -9.9 | nt
Clc1nc2c(-c3ccccc3)nnn2c2ccccc12 | 2.1 | -62.8 | 1.9 | 0.5 | 83.0* | 68.1* | RORg counter=>40
COC(=O)N1CCCCC1c1cc(C(=O)N2CCOCC2)no1 (stereo not given) | nt | 14.2 | 0.4 | 0.4 | -5.6 | nt
COc1ccc2nc(NC(=O)C(NS(=O)(=O)c3cccc4nsnc34)C(C)C)sc2c1 (stereo not given) | 4.8 | 12.4 | 6.1 | -0.3 | 31.0* | 18.2*
CCC1(c2ccc(F)cc2)NC(=O)N(CC(=O)Nc2ccc(-c3nc4ccc(C)cc4s3)cc2)C1=O (stereo not given) | -1.8 | -131.7 | 17.3 | 3.0 | 41.1* | 10.6
SMILES | NR2E3 ag-1 | NR2E3 ag-2 | rCAG binder | PG9 binder | NR1D1 modulator | NR1D1 mod conf | others
O=S(=O)(Cc1cc(NCc2ccccc2)nc(-c2ccncc2)n1)c1ccccc1 | 1.2 | -17.1 | -3.2 | -0.6 | 16.8* | 43.8* | RORg counter=>40
COc1ccc([C@H]2CC(=O)C[C@@H](CCn3cc(C)nn3)O2)cc1 | nt | 8.3 | 2.3 | 0.5 | 3.2 | nt
CCn1cc(C(=O)NCCc2ccc(Cl)cc2)c(=O)c2ccc(C)nc21 | nt | 5.5 | -0.4 | -1.2 | 29.1* | 14.5
Cc1ccc(NS(=O)(=O)c2cc(C(=O)Nc3cccc([N+](=O)[O-])c3)ccc2C)cc1 | -1.1 | -30.4 | 21.8 | 0.6 | 4.8 | nt
Cc1cc[n+](CC[n+]2ccc(C)cc2)cc1 | 2.8 | -20.8 | -1.9 | 0.9 | -2.2 | nt
Cc1ccc(CNC(=O)C2CSC3(C)CCC(=O)N23)cc1 (stereo not given) | nt | -13.8 | 2.0 | 1.3 | -0.8 | nt
Cc1ccc2nc(-c3ccc(NC(=O)CCS(=O)(=O)c4ccccc4)cc3)sc2c1 | 2.1 | -135.1 | 6.3 | -0.5 | 18.7* | 22.8*
FC(F)(F)c1cc(-c2ccccc2)nc2nc(N3CCOCC3)sc12 | 3.5 | -6.4 | -1.1 | 1.1 | 24.5* | 8.5
COc1ccc(OC)c(C(=O)COC(=O)c2[nH]c(C)c(C(C)=O)c2C)c1 | nt | 5.2 | 1.5 | 7.6 | 15.9* | 10.1
CCOC(=O)c1ccc2nc(NC(C)=O)sc2c1 | 3.9 | -103.7 | -0.7 | 0.7 | 2.8 | nt
CC(=O)Nc1ccc(S(=O)(=O)c2ccc(NC(C)=O)cc2)cc1 | nt | nt | nt | nt | 1.8 | nt
CC1(C)Cc2c(c(N3CCOCC3)nc3sc4c(NN)ncnc4c23)CS1 | 0.8 | -27.2 | 2.8 | -1.6 | 28.1* | 33.7* | RORg counter=>40
Cc1sc2ncnc(NCC(c3ccccc3)N(C)C)c2c1C (stereo not given) | 4.1 | 1.4 | -5.2 | -2.8 | 2.9 | nt
CC(=O)N1c2ccccc2S(=O)(=O)c2c1ccc1ccccc21 | nt | -9.9 | 0.3 | 1.1 | 22.5* | -1.7
O=C(C1=C(O)C(=O)N(CCN2CCOCC2)C1c1cccc([N+](=O)[O-])c1)c1cc2ccccc2o1 (stereo not given) | nt | 1.0 | 12.5 | -1.1 | -7.0 | nt
C#CCN(C[C@H]1[C@H](OC(=O)NCCCCCC)[C@H](OC(=O)NCCCCCC)CN(C(=O)OC(C)C)N1C(=O)OC(C)C)S(=O)(=O)c1ccc(C)cc1 | nt | nt | 11.4 | -0.2 | -0.2 | nt
Cc1ccc(NC(=O)CN2C(=O)CCSc3ccccc32)c(C)c1 | nt | nt | 0.8 | nt | 4.8 | nt
CCOC(=O)c1ccc(NC(=O)COc2cc(=O)n(CC)c3ccccc23)cc1 | -1.1 | -0.6 | 1.9 | 0.7 | 28.0* | 26.7*
CC1(c2nnnn2-c2ccc3c(c2)OCCO3)CCC(=O)N1C1CC1 (stereo not given) | nt | 11.0 | -0.2 | 0.8 | -0.7 | nt
